From PubChem
In the library only some 3.9% were active in any assay of this set; here they are far more common.
TIM10 inh = growth inhibitors of isogenic TIM10 control yeast, primary screen, counter-screen for tim10-1 yeast inhibitor project, luminescence, uHTS; 1.4% of 330,000 active; inhibition, % at 10 µM; S. cerevisiae TIM10 strain growth, BacTiter-Glo luminescence, 24 h;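 active means inhibition of 40% or more at the single tested concentration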;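 further: wild-type TIM10 isogenic control strain grown at permissive 25 °C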
tim10-1 inh = growth inhibitors of tim10-1 mutant yeast, primary screen, luminescence, uHTS; inhibition, % at 20 µM; S. cerevisiae tim10-1 ts strain growth, BacTiter-Glo, 24 h; 2.2% of 330,000 active;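 active means inhibition of at least 40%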;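 further: mutant grown at 25 °C; 0% = DMSO wells with yeast and 100% = wells holding no yeast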
tim23-1 inh = growth inhibitors of tim23-1 mutant yeast, primary screen, luminescence, uHTS; S. cerevisiae tim23-1 growth, BacTiter-Glo luminescence, 24 h; inhibition, % at 20 µM; 1.3% of 330,000 active; AID 463212, 2010;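 active means growth inhibition of the mutant yeast at or above 50%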;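 further: temperature-sensitive mutant grown at 25 °C; plate controls were DMSO-treated mutant yeast for no effect and medium wells lacking yeast for full effect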
UPR XBP1 act = activators of adaptive XBP1 UPR arm, primary screen, cell-based, CHO-XBP1 luciferase reporter, luminescence, uHTS; IRE1-XBP1 UPR activation; percent of tunicamycin response, DMSO as zero; activation, % at 20 µM; 0.33% of 330,000 active; AID 463104, 2010;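 active means versus positive control, 20 µM dose yields 30% or more activation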;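 further: 100% = tunicamycin at 10 µg/mL and 0% = DMSO only wells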
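Material: CHO-XBP1 cells stably carrying IRE1-XBP1-driven luciferase reporter | Medium: F12 with 10% serum | Compound dosing: 20 µM single concentration, DMSO 1% | Incubation: Overnight seeding at 37 °C, 6 h compound treatment at 37 °C | Detection: Steady-Glo luminescence read | Read-out basis: % activation of reporter signal versus tunicamycin and DMSO controls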
CHOP UPR activ = activators of apoptotic CHOP UPR arm, primary screen, cell-based, CHO-CHOP luciferase reporter, luminescence, uHTS. UPR activation; percent of tunicamycin response over DMSO baseline. activation, % at 10 µM. 0.34% of 330,000 active. AID 449763, 2010;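 active means at 10 µM dose, activation of 40% or more, normalized to positive control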;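 further: 100% = tunicamycin at 10 µg/mL and 0% = DMSO alone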
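Test system: CHO CHOP reporter cells. Input: 500 CHO-CHOP cells per well. Medium: F12 with 10% FBS. Technique: luciferase luminescence. Measure: percent activation relative to tunicamycin control. Dosing: 10 µM compound, 0.5% DMSO. Timing: 16-18 h cell attachment, then 6 h compound exposure, 37 °C.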
tim10 confirm = growth inhibitors of wild-type TIM10 yeast, confirmation, counter-screen for tim10-1 synthetic lethality project, single concentration, luminescence, S. cerevisiae. AID 463215, 2010. shares compounds with TIM10 inh. S. cerevisiae tim10 strain growth, BacTiter-Glo luminescence, 24 h. 63% of 4,600 active. inhibition, % at 10 µM;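 active means inhibition of yeast growth at or above a set limit in either of two replicates at 10 µM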;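 further: this counterscreen used the strain with wild-type TIM10; 0% = yeast with DMSO and 100% = medium wells lacking yeast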
* hit, by the source's call.

Results for NS(=O)(=O)c1ccc(CNC(=O)c2cccnc2Cl)cc1 ?
TIM10 inh: -21.7; tim10-1 inh: 15.2; tim23-1 inh: 4.3; UPR XBP1 act: -6.5; CHOP UPR activ: -1.1

Results for COc1ccc(N2CCN(C(=O)COc3ccc(S(=O)(=O)N4CCOCC4)cc3C)CC2)cc1 ?
TIM10 inh: 11.5; tim10-1 inh: -3.9; tim23-1 inh: 3.3; UPR XBP1 act: 3.1; CHOP UPR activ: 0.5

What do the screens show for `O=C1NC2(C=Cc3c(ccc4ccccc34)O2)Oc2ccccc21` (centres undefined)?
TIM10 inh: 41.2*; tim10-1 inh: 24.9; tim23-1 inh: 34.4; UPR XBP1 act: 10.8; CHOP UPR activ: 8.3; tim10 confirm: 28.4

Results for Cc1ccc(C(=O)c2cn[nH]c2-c2cc(Cl)ccc2O)cc1 ?
TIM10 inh: 27.6; tim10-1 inh: -3.2; tim23-1 inh: 38.4; UPR XBP1 act: -2.6; CHOP UPR activ: -1.1

How did CC(C)OP(=O)(OC(C)C)C(O)c1cccc([N+](=O)[O-])c1 (centres undefined) do in these assays?
TIM10 inh: -7.3; tim10-1 inh: -12.1; tim23-1 inh: 0.0; UPR XBP1 act: 0.1; CHOP UPR activ: 1.1

Results for COc1ccc(C(=O)NC(Cc2c[nH]c3ccccc23)C(=O)O)cc1 (centres undefined) ?
TIM10 inh: 7.6; tim10-1 inh: -0.2; tim23-1 inh: -4.5; UPR XBP1 act: -1.2; CHOP UPR activ: 1.5

Results for O=C(Nc1ccc(Cl)cn1)c1ccc(Oc2ccccc2)cc1 ?
TIM10 inh: 74.7*; tim10-1 inh: -5.1; tim23-1 inh: 12.3; UPR XBP1 act: -4.8; CHOP UPR activ: 2.4; tim10 confirm: 17.4

How did COc1ccc2nc3oc(C(=O)N4CCN(c5cccc(C(F)(F)F)c5)CC4)cc3cc2c1 do in these assays?
TIM10 inh: 14.0; tim10-1 inh: 5.1; tim23-1 inh: 6.1; UPR XBP1 act: -0.5; CHOP UPR activ: -0.2

Results for Cc1ccc(N2C(=O)CC(Cc3cc(C)cc(C)c3)C2=O)cc1 (centres undefined) ?
TIM10 inh: 12.9; tim10-1 inh: 3.3; tim23-1 inh: 17.7; UPR XBP1 act: -2.7; CHOP UPR activ: 3.0

How did Nc1nc2nc(-c3ccccc3)cc(C(F)(F)F)c2s1 do in these assays?
TIM10 inh: 47.2*; tim10-1 inh: 4.9; tim23-1 inh: 47.3; UPR XBP1 act: 7.2; CHOP UPR activ: 2.9; tim10 confirm: 39.5*

How did Oc1ccc(-c2c(-c3ccsc3)sc3ccccc23)cc1 do in these assays?
TIM10 inh: 48.3*; tim10-1 inh: 30.1; tim23-1 inh: 40.8; UPR XBP1 act: 4.0; CHOP UPR activ: -0.2; tim10 confirm: 61.4*

How did Oc1cccc2c(NC(=S)Nc3ccc(SC(F)F)cc3)cccc12 do in these assays?
TIM10 inh: 52.1*; tim10-1 inh: 38.2; tim23-1 inh: 47.5; UPR XBP1 act: -0.9; CHOP UPR activ: 1.2; tim10 confirm: 41.7*

How did COc1ccccc1NC(=O)CSCc1ccc([N+](=O)[O-])cc1 do in these assays?
TIM10 inh: 49.7*; tim10-1 inh: 34.3; tim23-1 inh: 37.7; UPR XBP1 act: 4.1; CHOP UPR activ: -0.5; tim10 confirm: 14.7

How did Cc1oc(-c2ccccc2F)nc1CS(=O)CC(=O)NC1CCCCC1 (centres undefined) do in these assays?
TIM10 inh: -2.2; tim10-1 inh: -6.9; tim23-1 inh: 9.2; UPR XBP1 act: 0.1; CHOP UPR activ: 0.5

How did O=C(NCCc1ccccc1)/C(=C\c1ccccc1)NC(=O)c1ccco1 do in these assays?
TIM10 inh: 5.8; tim10-1 inh: 7.1; tim23-1 inh: -5.6; UPR XBP1 act: -2.8; CHOP UPR activ: 2.0

Results for CCc1cccc(CC)c1NC(=S)NC(C)c1ccccc1 (centres undefined) ?
TIM10 inh: 52.6*; tim10-1 inh: 38.5; tim23-1 inh: 26.1; UPR XBP1 act: 6.4; CHOP UPR activ: 0.1; tim10 confirm: 38.8*

How did N/C(=N/OC(=O)c1cccc([N+](=O)[O-])c1)c1cccc([N+](=O)[O-])c1 do in these assays?
TIM10 inh: -26.2; tim10-1 inh: 19.8; tim23-1 inh: -13.7; UPR XBP1 act: 2.9; CHOP UPR activ: 3.8

What do the screens show for `C=CCn1c(SCC(=O)Nc2cc(C)c(Cl)cc2OC)nnc1-c1ccco1`?
TIM10 inh: 7.6; tim10-1 inh: 30.5; tim23-1 inh: 35.8; UPR XBP1 act: 1.9; CHOP UPR activ: -0.5

What do the screens show for `COc1ccc(/C=C/C(=O)c2ccc(Cl)cc2)c(OC)c1`?
TIM10 inh: 44.0*; tim10-1 inh: 28.3; tim23-1 inh: 25.9; UPR XBP1 act: -1.6; CHOP UPR activ: 0.8; tim10 confirm: 26.2

Results for COc1ccccc1NS(=O)(=O)c1ccc2oc(N)nc2c1 ?
TIM10 inh: 11.2; tim10-1 inh: 3.0; tim23-1 inh: -0.2; UPR XBP1 act: 4.4; CHOP UPR activ: 1.5

Results for CC(=O)Nc1ccc(-c2nnn(CC(=O)c3ccccc3)n2)cc1Cl ?
TIM10 inh: 47.1*; tim10-1 inh: -3.2; tim23-1 inh: 19.6; UPR XBP1 act: -0.2; CHOP UPR activ: -1.5; tim10 confirm: 35.8*

What do the screens show for `CCCc1nc(SCC(=O)Nc2nnc(CC)s2)c2c(=O)n(C)c(=O)n(C)c2n1`?
TIM10 inh: -6.7; tim10-1 inh: -16.6; tim23-1 inh: -32.2; UPR XBP1 act: -1.0; CHOP UPR activ: 3.3

How did COc1ccc(Cn2c(-c3ccco3)nc3c(c(=O)c4ccccc4n3C)c2=O)cc1 do in these assays?
TIM10 inh: 14.0; tim10-1 inh: 18.7; tim23-1 inh: 21.4; UPR XBP1 act: 29.1; CHOP UPR activ: 1.2

Results for CC1CCc2sc(C(=O)N3CCC(C(N)=O)CC3)cc2C1 (centres undefined) ?
TIM10 inh: 2.3; tim10-1 inh: -2.0; tim23-1 inh: 7.4; UPR XBP1 act: 4.1; CHOP UPR activ: 8.0

How did COc1ccccc1N1CCN(C(=O)c2cc(-c3ccc(C)cc3)on2)CC1 do in these assays?
TIM10 inh: 40.1*; tim10-1 inh: 7.9; tim23-1 inh: 47.5; UPR XBP1 act: -2.2; CHOP UPR activ: 2.4; tim10 confirm: 35.8*

Results for CN(CC1COc2ccccc2O1)C(=S)Nc1ccccc1F (centres undefined) ?
TIM10 inh: 41.1*; tim10-1 inh: 27.5; tim23-1 inh: 42.7; UPR XBP1 act: -2.7; CHOP UPR activ: 1.6; tim10 confirm: 25.9

What do the screens show for `CCCC(=O)N1CCN(c2ccc(NC(=O)c3cccs3)cc2Cl)CC1`?
TIM10 inh: 46.3*; tim10-1 inh: 11.4; tim23-1 inh: 31.1; UPR XBP1 act: -1.0; CHOP UPR activ: -0.3; tim10 confirm: 16.8
